Data set [1] concerns the target T1, Multidrug resistance-associated protein 1 (Homo sapiens, UniProt P33527). Put plainly: Inhibition of MRP1 in human H69AR cells assessed as daunorubicin accumulation preincubated for 15 mins measured after 180 mins by flow cytometry. In kind it is cell-based. In outline: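 H69 AR cells, about 60,000 per well in culture medium. Preincubated 15 min with compound diluted in unsupplemented medium, then daunorubicin added (20 µL of 30 µM solution). Held 180 min at 37 °C, 5% CO2, protected from light, to reach steady state. Cells resuspended; flow cytometry with 488 nm excitation, FL3 ≥670 nm. IC50 from four-parameter logistic with variable Hill slope; ≥3 independent experiments in duplicate.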

The species entered for data set [2] is Homo sapiens. Put plainly: Inhibition of P-gp (unknown origin) at 10 uM after 30 mins by calcein AM accumulation assay.
In data set [3] the target is T1, Multidrug resistance-associated protein 1. The experiment in a line: Inhibition of MRP1 in human H69AR cells incubated for 20 mins measured every 60 seconds by calcein-AM accumulation assay.
Data set [4] addresses T2, BCRP (ABCG2) (Homo sapiens, UniProt Q9UNQ0).
T2 sequence (Q9UNQ0 whole entry): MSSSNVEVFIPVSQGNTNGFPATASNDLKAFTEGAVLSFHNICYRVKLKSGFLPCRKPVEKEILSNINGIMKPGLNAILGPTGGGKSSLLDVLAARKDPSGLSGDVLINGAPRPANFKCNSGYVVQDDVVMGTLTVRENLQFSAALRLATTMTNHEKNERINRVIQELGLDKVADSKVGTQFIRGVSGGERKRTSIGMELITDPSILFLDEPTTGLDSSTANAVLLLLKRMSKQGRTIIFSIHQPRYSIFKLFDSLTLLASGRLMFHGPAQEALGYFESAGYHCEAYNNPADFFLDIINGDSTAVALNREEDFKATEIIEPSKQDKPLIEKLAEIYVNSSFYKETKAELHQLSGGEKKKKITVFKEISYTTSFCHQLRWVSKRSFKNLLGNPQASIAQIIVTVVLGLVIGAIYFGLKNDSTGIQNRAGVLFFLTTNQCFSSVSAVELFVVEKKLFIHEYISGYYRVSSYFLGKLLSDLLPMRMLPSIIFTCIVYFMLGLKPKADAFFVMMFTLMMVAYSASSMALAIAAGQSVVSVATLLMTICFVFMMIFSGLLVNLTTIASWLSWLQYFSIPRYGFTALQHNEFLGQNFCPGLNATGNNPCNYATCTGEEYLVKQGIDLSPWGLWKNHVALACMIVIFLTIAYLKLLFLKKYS
The experiment in a line: Inhibition of BCRP (unknown origin) expressed in MDCK2 cells assessed as pheophorbide A accumulation at 10 uM preincubated for 20 mins measured after 120 mins by flow cytometry. In kind it is cell-based, MDCK-II. As to conditions: MDCK2 cells expressing BCRP, probe pheophorbide A. Put shortly: (§1)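 MDCK II BCRP cells (GFP detected in FL1 to monitor BCRP expression), about 45,000 per well. Preincubated 20 min at 37 °C, 5% CO2 with compound (1–100 µM solutions, 20 µL into 200 µL final volume). Pheophorbide A added (20 µL of 5 µM solution) for 120 min to reach steady state. Cells resuspended, then flow cytometry: 488 nm excitation, FL3 ≥670 nm. […] The four-parameter logistic top was constrained to Ko143; ≥3 experiments in duplicate.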

The target in data set [5] is T3, Broad substrate specificity ATP-binding cassette transporter ABCG2 (Homo sapiens, UniProt Q9UNQ0).
T3 sequence (Q9UNQ0 whole entry): T2 sequence (Q9UNQ0 whole entry)
The experiment in a line: Inhibition of BCRP (unknown origin) expressed in MDCK2 cells assessed as pheophorbide A accumulation preincubated for 20 mins measured after 120 mins by flow cytometry. It counts as cell-based, MDCK-II. In outline: as §1

Data set [6] in a line: Inhibition of P-gp in human A2780/ADR cells after 30 mins by calcein AM accumulation assay. In kind it is cell-based. The conditions noted are these: 0.5 h.
Data set [7] is described as follows: Cytotoxicity against human H69AR cells overexpressing MRP1 assessed as reduction in cell viability at 10 uM after 72 hrs by MTT assay. It counts as cell-based. As to conditions: for Activity: h69ar, 72 h, 10 µM. Put shortly:
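H69 AR cells, about 20,000 per well, 72 h at 37 °C in humidified CO2 with compound at 10 µM. MTT (5 mg/mL, 20 µL) added for 1 h, then DMSO solubilization and absorbance 570 nm with 690 nm background. Viability scaled between plain medium (100%) and 10% DMSO (0%). ≥3 independent experiments in duplicate.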

The nature of data set [8]: Cytotoxicity against human H69AR cells overexpressing MRP1 assessed as growth inhibition after 72 hrs by MTT assay. It counts as cell-based. In outline:
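H69 AR cells, about 20,000 per well, exposed 72 h at 37 °C in humidified CO2 to test compound diluted in culture medium (100 nM to 100 µM solutions, 20 µL added to 180 µL cells). Then MTT (5 mg/mL, 20 µL) for 1 h, formazan taken up in DMSO, absorbance 570 nm minus 690 nm. Plain medium set 100% viability, 10% DMSO 0%. GI50 from variable-slope nonlinear fit; ≥3 independent experiments in duplicate.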

For data set [9], the target named is T1, Multidrug resistance-associated protein 1. The experiment in a line: Inhibition of MRP1 in human H69AR cells incubated for 20 mins measured […] by calcein-AM accumulation assay. In kind it is cell-based. Put shortly: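 H69 AR cells, about 60,000 per well in Krebs-HEPES buffer pH 7.4. Incubated 20 min at 37 °C, 5% CO2 with compound (100 nM–100 µM solutions, 20 µL in 200 µL final volume). Calcein AM then added (20 µL of 3.125 µM). Fluorescence (ex 485/em 520 nm, 37 °C) read every 60 s. Slope between min 5 and 30 plotted against log concentration; four-parameter logistic fit; ≥3 experiments in duplicate.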

T1 sequence (P33527 whole entry): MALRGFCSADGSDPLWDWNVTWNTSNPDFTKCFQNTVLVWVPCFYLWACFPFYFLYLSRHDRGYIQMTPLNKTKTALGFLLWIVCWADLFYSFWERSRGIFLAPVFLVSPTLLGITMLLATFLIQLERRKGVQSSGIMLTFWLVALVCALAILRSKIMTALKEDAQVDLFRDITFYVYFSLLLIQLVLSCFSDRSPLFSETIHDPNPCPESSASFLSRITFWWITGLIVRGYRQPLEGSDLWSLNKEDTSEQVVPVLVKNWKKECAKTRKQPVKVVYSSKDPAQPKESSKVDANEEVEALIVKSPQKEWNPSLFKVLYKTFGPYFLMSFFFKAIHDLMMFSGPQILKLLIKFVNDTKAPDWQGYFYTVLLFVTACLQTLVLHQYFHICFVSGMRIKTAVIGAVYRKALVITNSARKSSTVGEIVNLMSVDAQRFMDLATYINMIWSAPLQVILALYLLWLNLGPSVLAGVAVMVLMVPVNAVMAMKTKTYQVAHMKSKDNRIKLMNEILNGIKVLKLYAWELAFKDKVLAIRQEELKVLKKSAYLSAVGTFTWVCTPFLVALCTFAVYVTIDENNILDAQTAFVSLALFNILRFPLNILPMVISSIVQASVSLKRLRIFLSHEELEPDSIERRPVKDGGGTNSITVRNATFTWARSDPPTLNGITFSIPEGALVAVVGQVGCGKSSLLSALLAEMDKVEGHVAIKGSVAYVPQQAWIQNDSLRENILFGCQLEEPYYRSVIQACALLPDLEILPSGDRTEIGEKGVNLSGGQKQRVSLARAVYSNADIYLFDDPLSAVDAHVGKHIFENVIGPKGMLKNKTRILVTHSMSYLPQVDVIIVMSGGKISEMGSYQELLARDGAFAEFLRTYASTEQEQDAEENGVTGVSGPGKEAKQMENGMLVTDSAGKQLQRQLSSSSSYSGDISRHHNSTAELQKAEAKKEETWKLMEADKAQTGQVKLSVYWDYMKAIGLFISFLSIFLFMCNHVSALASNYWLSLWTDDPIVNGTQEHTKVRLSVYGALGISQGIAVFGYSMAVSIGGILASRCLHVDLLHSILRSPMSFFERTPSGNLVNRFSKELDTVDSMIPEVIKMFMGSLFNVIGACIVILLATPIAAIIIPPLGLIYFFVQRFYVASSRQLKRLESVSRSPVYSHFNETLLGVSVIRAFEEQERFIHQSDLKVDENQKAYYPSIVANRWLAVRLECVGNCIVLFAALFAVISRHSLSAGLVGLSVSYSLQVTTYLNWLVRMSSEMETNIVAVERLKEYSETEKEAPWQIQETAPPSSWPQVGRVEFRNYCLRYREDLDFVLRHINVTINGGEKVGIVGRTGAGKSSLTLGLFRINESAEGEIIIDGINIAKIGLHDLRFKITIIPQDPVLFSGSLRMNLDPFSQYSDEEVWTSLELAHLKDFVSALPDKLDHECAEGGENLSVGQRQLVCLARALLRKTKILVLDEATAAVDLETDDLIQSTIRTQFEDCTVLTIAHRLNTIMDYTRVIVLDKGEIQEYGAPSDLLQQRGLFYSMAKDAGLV

Consider `N#Cc1c2n(c3c(NCCc4ccccc4)ncnc13)CCCC2`, for which the concentration for half-maximal inhibition (IC50) in [1] is 4980 nM; in data set [3], 8370 nM. Moreover, the inhibition in [2] is more than 25%. Moreover, in data set [4], the inhibition at 2 h, 10 µM is more than 25%.
On to `N#Cc1c2n(c3c(N4CCN(C(c5ccccc5)c5ccccc5)CC4)ncnc13)CCCC2`, for which the IC50 is 14300 nM in data set [5], 1070 nM in data set [1] and 1620 nM in data set [3]. Also, in [2], the inhibition is more than 25%. For the same molecule, the inhibition at 2 h, 10 µM in [4] is more than 25%.
On to `CCCn1cc(C#N)c2ncnc(N3CCN(CCc4ccccc4)CC3)c21`, for which the concentration for half-maximal inhibition (IC50) in data set [1] is 418 nM; in data set [3] it was 543 nM; in data set [6], 41900 nM. Besides, the inhibition in data set [2] is more than 25%. Besides, the inhibition at 2 h, 10 µM in data set [4] is less than 25%.
Consider `CC(C)n1cc(C#N)c2ncnc(N3CCN(CCc4ccccc4)CC3)c21`, for which the IC50 in data set [1] was 1240 nM; in data set [3], 821 nM. In [2], the inhibition was more than 25%. Also, the inhibition at 2 h, 10 µM in [4] was less than 25%.
As to `CCn1cc(C#N)c2ncnc(N3CCN(CCc4ccccc4)CC3)c21`, the values for the half-maximal inhibitory concentration (IC50) in data set [1] and in data set [3] were 789 nM and 1060 nM, respectively. Moreover, the inhibition in data set [2] is more than 25%. In addition, the inhibition at 2 h, 10 µM in data set [4] is less than 25%.
On to `N#Cc1c2n(c3c(N4CCN(Cc5ccccc5)CC4)ncnc13)CCCC2`, for which the IC50 in data set [5] was 8240 nM; in data set [1], 636 nM; in data set [3], 671 nM; in [6], 32300 nM. In data set [2], the inhibition was more than 25%. Further, the inhibition at 2 h, 10 µM in data set [4] is more than 25%.
As to `N#Cc1c2n(c3c(N4CCN(c5ccccc5)CC4)ncnc13)CCCC2`, the half-maximal inhibitory concentration (IC50) in [5] is 5910 nM; in data set [1], 2900 nM; in data set [3] it was 2560 nM. Moreover, in data set [2], the inhibition is more than 25%. In data set [4], the inhibition at 2 h, 10 µM was more than 25%.
For the molecule `N#Cc1c2n(c3c(NCc4ccccc4)ncnc13)CCCC2`, the IC50 was 15800 nM in data set [5], 8800 nM in [1] and 14200 nM in [3]. In addition, the inhibition in data set [2] is more than 25%. In addition, the inhibition at 2 h, 10 µM in [4] was more than 25%.
For `N#Cc1cn(CCCc2ccccc2)c2c(N3CCN(CCc4ccccc4)CC3)ncnc12`, the figures for the half-maximal inhibitory concentration (IC50) in data set [1] and in [3] were 586 nM and 956 nM, respectively. In addition, the inhibition in data set [2] was more than 25%. Also, the inhibition at 2 h, 10 µM in data set [4] is less than 25%.
Turning to `N#Cc1c2n(c3c(N4CCN(CCc5ccccc5)CC4)ncnc13)CCCC2`, the IC50 in data set [5] was 8190 nM; in data set [1], 197 nM; in data set [3], 370 nM; in data set [6] it was 18800 nM. Moreover, the Activity entry in data set [7] is “Non-toxic”. Besides, the GI50 at 72 h in data set [8] was determined as 39900 nM. The inhibition in data set [2] was more than 25%. The inhibition at 2 h, 10 µM in data set [4] is more than 25%.
`N#Cc1c2n(c3c(N4CCN(c5ccccc5)CC4)ncnc13)CCCCC2`: the concentration for half-maximal inhibition (IC50) is 15100 nM in [1] and 8980 nM in [9]. Further, the inhibition in [2] is more than 25%. For the same molecule, the inhibition at 2 h, 10 µM in [4] was more than 25%.
In the case of `N#Cc1cn(Cc2ccccc2)c2c(N3CCN(CCc4ccccc4)CC3)ncnc12`, the IC50 in data set [1] is 623 nM; in [3] it was 1000 nM; in [6], 10600 nM. Also, the inhibition in data set [2] was more than 25%. For the same molecule, the inhibition at 2 h, 10 µM in [4] is less than 25%.
For `N#Cc1cn(CCc2ccccc2)c2c(N3CCN(Cc4ccccc4)CC3)ncnc12`, the concentration for half-maximal inhibition (IC50) is 983 nM in [1] and 910 nM in data set [3]. The inhibition in [2] was more than 25%. The inhibition at 2 h, 10 µM in [4] was less than 25%.
With `N#Cc1c2n(c3c(N4CCN(C(c5ccccc5)c5ccccc5)CC4)ncnc13)CCCCC2`, the IC50 in [5] was 8710 nM; in [1], 1010 nM; in data set [9], 1950 nM; in [6], 28600 nM. In addition, in data set [2], the inhibition is more than 25%. Besides, the inhibition at 2 h, 10 µM in data set [4] was more than 25%.
On to `N#Cc1c2n(c3c(Nc4ccccc4)ncnc13)CCCC2`, for which the IC50 is 7680 nM in data set [5], 9410 nM in data set [1] and 14200 nM in [3]. Also, the inhibition in [2] is more than 25%. Also, in data set [4], the inhibition at 2 h, 10 µM was more than 25%.
Take `N#Cc1cn(-c2ccccc2)c2c(N3CCN(Cc4ccccc4)CC3)ncnc12`: the IC50 in data set [1] was 866 nM; in data set [3], 1220 nM. The inhibition in data set [2] is more than 25%. Besides, in [4], the inhibition at 2 h, 10 µM was less than 25%.
Take `N#Cc1cn(CCc2ccccc2)c2c(N3CCN(CCc4ccccc4)CC3)ncnc12`: the half-maximal inhibitory concentration (IC50) in data set [1] is 1120 nM; in data set [3], 1020 nM; in data set [6] it was 32500 nM. In data set [2], the inhibition was more than 25%. In addition, the inhibition at 2 h, 10 µM in data set [4] was less than 25%.
As for `N#Cc1cn(-c2ccccc2)c2c(N3CCN(CCc4ccccc4)CC3)ncnc12`, the half-maximal inhibitory concentration (IC50) in data set [1] was 340 nM; in [3], 750 nM; in [6], 6820 nM. In addition, the cytotoxicity at 72 h, 10 µM in data set [7] (H69AR cells overexpressing MRP1, read-out: INH) was found to be 40%. The 50% growth inhibitory concentration (GI50) at 72 h in data set [8] is 23600 nM. For the same molecule, in data set [2], the inhibition was more than 25%. The inhibition at 2 h, 10 µM in data set [4] is less than 25%.
For `N#Cc1c2n(c3c(N4CCN(CCc5ccccc5)CC4)ncnc13)CCCCC2`, the IC50 in [5] was 9940 nM; in data set [1], 643 nM; in data set [9], 833 nM; in [6], 19200 nM. Moreover, the Activity result in [7] is “Non-toxic”. Also, the GI50 at 72 h in [8] came out at 79800 nM. For the same molecule, the inhibition in [2] is more than 25%. Also, the inhibition at 2 h, 10 µM in data set [4] is more than 25%.
Regarding `CN1CCN(c2ncnc3c(C#N)c4n(c23)CCCC4)CC1`, the results for the IC50 in data set [5], in data set [1] and in data set [3] were 4250 nM, 2870 nM and 5060 nM, respectively. Further, in data set [2], the inhibition was more than 25%. In addition, the inhibition at 2 h, 10 µM in data set [4] was more than 25%.
On to `N#Cc1cn(CCCc2ccccc2)c2c(N3CCN(Cc4ccccc4)CC3)ncnc12`, for which the IC50 is 2360 nM in data set [1] and 3150 nM in [3]. The inhibition in data set [2] was more than 25%. Also, in data set [4], the inhibition at 2 h, 10 µM was less than 25%.
For `N#Cc1cn(Cc2ccccc2)c2c(N3CCN(Cc4ccccc4)CC3)ncnc12`, in that order: 876 nM, 2770 nM, more than 25% and less than 25%.
As to `Cn1cc(C#N)c2ncnc(N3CCN(CCc4ccccc4)CC3)c21`, the 50% inhibitory concentration (IC50) in [1] was 700 nM; in data set [3], 714 nM. The inhibition in data set [2] is more than 25%. The inhibition at 2 h, 10 µM in data set [4] was less than 25%.

These data come from ChEMBL document CHEMBL3804803, “Pyrrolopyrimidine Derivatives as Novel Inhibitors of Multidrug Resistance-Associated Protein 1 (MRP1, ABCC1)” (J Med Chem, 2016).
